Where a SMILES comes first, the peptide text is derived from it. Bridges are numbered along the chain shown (N, C = ends). [ ]: non-standard residue; d: D form. 2Nal = N[C@@H](Cc1ccc2ccccc2c1)C(=O)O; Dmt = Cc1cc(O)cc(C)c1C[C@H](N)C(=O)O; dOrn = NCCC[C@@H](N)C(=O)O
Columns and labels:
[1] = target: Delta-type opioid receptor (Rattus norvegicus, UniProt P33533); assay: Binding affinity was determined by displacement of [3H]- DSLET at Opioid receptor delta 1 in rat brain membrane homogenates; type: cell membranes
Method in brief: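 Rat brain membranes, [3H]DSLET at 0.78 nM, 2 h at 25 °C, with a peptidase inhibitor cocktail in buffer. Poorly soluble peptides dissolved in DMSO, diluted in buffer, filtered, and concentration set by optical density. IC50 from log dose-displacement curves. Ki by Cheng-Prusoff with Kd 2.6 nM. Mean of three to six determinations ± SEM.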

Mus musculus [2] = organism: Mus musculus; assay: Antagonist activity was determined against the selective delta -agonist DPDPE in the MVD (mouse vas deferens) assay; type: functional
Method in brief: (§1)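 Mouse vas deferens, electrically evoked contractions. DPDPE IC50 measured with and without a fixed antagonist concentration (50 to 4000 nM). Ke = a/(DR − 1), where DR is the ratio of agonist IC50 values. Mean of three to six determinations ± SEM.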

Mu-type opioid receptor = Mu-type opioid receptor (Rattus norvegicus, UniProt P33535); assay: Binding affinity was determined by displacement of [3H]- DAMGO at Opioid receptor mu 1 in rat brain membrane homogenates; type: cell membranes
Method in brief: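 Rat brain membranes, [3H]DAMGO at 0.72 nM, 2 h at 25 °C. Enzyme inhibitor cocktail in buffer (bestatin 100 µM, captopril 1.0 µM, thiorphan 1.0 µM, Leu-Leu 100 µM). IC50 from log dose-displacement curves. Ki by Cheng-Prusoff using Kd 1.3 nM. Mean of three to six determinations ± SEM.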

Mus musculus [3] = organism: Mus musculus; assay: Antagonist activity was determined against the selective delta -agonist DPDPE by inhibition of electrically evoked contractions of the mouse vas deferens; type: functional; method in brief: as §1
Cavia porcellus [4] = organism: Cavia porcellus; assay: (§2) Antagonist activity was determined against the selective delta -agonist TAPP in the GPI (guinea pig ileum) assay; type: functional, organism-based
Method in brief: (§3)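 Guinea pig ileum, electrically evoked contractions. µ-Agonist TAPP IC50 measured with and without antagonist at a fixed 500 nM. Ke = a/(DR − 1) from the IC50 ratio. Mean of three to six determinations ± SEM.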

Cavia porcellus [5] = organism: Cavia porcellus; assay: as §2; type: functional; method in brief: as §3

Mu-type opioid receptor, sequence (P33535 whole entry, looked up): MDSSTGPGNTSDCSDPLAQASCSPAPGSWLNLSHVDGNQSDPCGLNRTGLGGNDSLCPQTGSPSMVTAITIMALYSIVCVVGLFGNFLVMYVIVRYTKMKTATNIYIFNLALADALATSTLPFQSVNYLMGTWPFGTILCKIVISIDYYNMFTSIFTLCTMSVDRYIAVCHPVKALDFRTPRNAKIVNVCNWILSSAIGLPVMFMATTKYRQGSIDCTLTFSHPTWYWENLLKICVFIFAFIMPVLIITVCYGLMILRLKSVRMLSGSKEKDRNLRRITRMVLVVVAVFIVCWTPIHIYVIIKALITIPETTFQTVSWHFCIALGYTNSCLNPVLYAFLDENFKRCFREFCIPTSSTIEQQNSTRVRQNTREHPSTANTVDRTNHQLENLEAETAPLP
Delta-type opioid receptor, sequence (P33533 whole entry, looked up): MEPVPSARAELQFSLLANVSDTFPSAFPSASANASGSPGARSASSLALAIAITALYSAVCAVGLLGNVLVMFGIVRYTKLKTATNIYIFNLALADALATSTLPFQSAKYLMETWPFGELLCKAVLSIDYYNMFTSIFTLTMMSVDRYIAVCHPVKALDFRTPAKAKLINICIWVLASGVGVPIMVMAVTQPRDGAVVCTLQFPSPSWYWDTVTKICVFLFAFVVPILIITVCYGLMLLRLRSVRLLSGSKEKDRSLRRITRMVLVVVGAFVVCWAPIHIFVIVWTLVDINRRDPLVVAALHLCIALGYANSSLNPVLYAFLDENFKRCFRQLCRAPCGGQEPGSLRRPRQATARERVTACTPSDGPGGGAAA

SMILES: C[C@@H](O)[C@@H]1NC(=O)[C@H](Cc2ccc(O)cc2)NC(=O)[C@@H](Cc2c[nH]c3ccccc23)NC(=O)[C@H](Cc2ccc3ccccc3c2)NC(=O)[C@@H]2CCCN2C(=O)[C@H](Cc2ccccc2)NC1=O
- Ki [1]: 1070 nM
- Ke (Mus musculus [2]): 2460 nM
- Ki (Mu-type opioid receptor): > 10000 nM

SMILES: C[C@@H](O)[C@@H]1NC(=O)[C@H](Cc2ccc(O)cc2)NC(=O)[C@@H](Cc2c[nH]c3ccccc23)NC(=O)[C@H](Cc2ccccc2)NC(=O)[C@@H]2CCCN2C(=O)[C@H](Cc2ccccc2)NC1=O (cyclo(FPF[dW]YT))
- Ki [1]: 759 nM
- Ke (Mus musculus [3]): 238 nM
- Ki (Mu-type opioid receptor): > 10000 nM

SMILES: Cc1cc(O)cc(C)c1C[C@H](N)C(=O)N[C@@H]1CCCNC(=O)CNC(=O)[C@H]2CCCN2C(=O)[C@H](Cc2ccc3ccccc3c2)NC1=O (H-[Dmt][dOrn][2Nal][dP]G; lactam 2-C)
- Ki [1]: 0.467 nM
- IC50 (Cavia porcellus [4]): 7.88 nM
- Ke (Mus musculus [2]): 2.13 nM
- Ki (Mu-type opioid receptor): 0.476 nM

SMILES: Cc1cc(O)cc(C)c1C[C@H](NC=O)C(=O)N[C@@H]1CCCNC(=O)CNC(=O)[C@H]2CCCN2C(=O)[C@H](Cc2ccc3ccccc3c2)NC1=O
- Ki [1]: 32.8 nM
- Ke (Cavia porcellus [5]): 216 nM
- Ke (Mus musculus [2]): 16.3 nM
- Ki (Mu-type opioid receptor): 218 nM

SMILES: Cc1cc(O)cc(C)c1CCC(=O)N[C@@H]1CCCNC(=O)CNC(=O)[C@H]2CCCN2C(=O)[C@H](Cc2ccc3ccccc3c2)NC1=O
- Ki [1]: 109 nM
- Ke (Cavia porcellus [5]): 237 nM
- Ke (Mus musculus [2]): 121 nM
- Ki (Mu-type opioid receptor): 450 nM

SMILES: C[C@@H](O)[C@@H]1NC(=O)[C@H](Cc2ccc(O)cc2)NC(=O)[C@@H](Cc2c[nH]c3ccccc23)NC(=O)[C@H](Cc2cccc3ccccc23)NC(=O)[C@@H]2CCCN2C(=O)[C@H](Cc2ccccc2)NC1=O
- Ki [1]: 152 nM
- Ke (Mus musculus [2]): 128 nM
- Ki (Mu-type opioid receptor): > 10000 nM

SMILES: C[C@@H](O)[C@@H]1NC(=O)[C@H](CC2CCCCC2)NC(=O)[C@@H](Cc2c[nH]c3ccccc23)NC(=O)[C@H](Cc2ccccc2)NC(=O)[C@@H]2CCCN2C(=O)[C@H](Cc2ccccc2)NC1=O
- Ki [1]: 486 nM
- Ke (Mus musculus [2]): 202 nM
- Ki (Mu-type opioid receptor): > 10000 nM

Reference: ChEMBL document CHEMBL1133698, “Novel ligands lacking a positive charge for the delta- and mu-opioid receptors” (J Med Chem, 2000)
